Compound activity from PubChem.
MBD2 inh – inhibitors of human MBD2 binding to methylated oligonucleotide; actives 0.31% (n = 370,000); Q9UBB5; TR-FRET; inhibition, % at 4.4 µM; in the data active = inhibition above about 13%
TDP2 inh – blocks human TDP2 phosphodiesterase activity. actives 0.34% (n = 370,000). recombinant TDP2, T5PNP hydrolysis, p-nitrophenol absorbance 415 nm. inhibition, % at 12.8 µM. O95551. AID 720702;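 active = inhibition above the mean of all tested compounds plus 3 SD, set per campaign, cut at about 25% in these data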
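Assay system: recombinant human TDP2 / Reagent: T5PNP substrate at 5 mM, a TopII-DNA adduct mimic / Measured by: epi absorbance from released p-nitrophenol / Evaluation: % inhibition relative to enzyme-containing and enzyme-free wells / Control set: enzyme-free and DMSO wells / Replicates: each compound tested once, singlicate / Schedule: enzyme reaction with compound for 2 h at 37 °C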
CASP6 VEID inh – inhibitors of human caspase-6; inhibition, % at 12.5 µM; AID 686996; purified caspase-6, Z-VEID-R110 cleavage fluorescence; P55212; actives 0.53% (n = 350,000);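 active = mean inhibition across replicates at least about 35%, with every replicate also reaching that limit, limit read from the data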
LEDGF integ inh – blocks HIV-1 LEDGF/p75-dependent DNA integration; TR-FRET IN-LEDGF/p75 DNA integration, Eu/Cy5; inhibition, % at 3.7 µM; AID 743269; actives 0.64% (n = 370,000);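 active = inhibition above the screen-wide mean plus 3 SD, cut at about 13% in these data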;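 also: signal is the Cy5 over europium emission ratio at 671 and 618 nm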
NSD2 inh – NSD2 (human) methyltransferase inhibition | NSD2 peptide methylation, AlphaScreen, 120 min | inhibition, % at 12.5 µM | O96028 | actives 0.54% (n = 310,000) | AID 743445; in the data active = inhibition above about 50%
UHRF1 binding – UHRF1 methyl-DNA binding inhibition; actives 0.75% (n = 370,000); UHRF1 binding to methylated oligo, TR-FRET; inhibition, % at 4.4 µM; in the data active = inhibition above about 21%;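 also: UHRF1 SRA domain binding a hemimethylated CpG hairpin DNA probe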
Target sequence (Q96T88 whole entry, looked up, the tested form may be a part): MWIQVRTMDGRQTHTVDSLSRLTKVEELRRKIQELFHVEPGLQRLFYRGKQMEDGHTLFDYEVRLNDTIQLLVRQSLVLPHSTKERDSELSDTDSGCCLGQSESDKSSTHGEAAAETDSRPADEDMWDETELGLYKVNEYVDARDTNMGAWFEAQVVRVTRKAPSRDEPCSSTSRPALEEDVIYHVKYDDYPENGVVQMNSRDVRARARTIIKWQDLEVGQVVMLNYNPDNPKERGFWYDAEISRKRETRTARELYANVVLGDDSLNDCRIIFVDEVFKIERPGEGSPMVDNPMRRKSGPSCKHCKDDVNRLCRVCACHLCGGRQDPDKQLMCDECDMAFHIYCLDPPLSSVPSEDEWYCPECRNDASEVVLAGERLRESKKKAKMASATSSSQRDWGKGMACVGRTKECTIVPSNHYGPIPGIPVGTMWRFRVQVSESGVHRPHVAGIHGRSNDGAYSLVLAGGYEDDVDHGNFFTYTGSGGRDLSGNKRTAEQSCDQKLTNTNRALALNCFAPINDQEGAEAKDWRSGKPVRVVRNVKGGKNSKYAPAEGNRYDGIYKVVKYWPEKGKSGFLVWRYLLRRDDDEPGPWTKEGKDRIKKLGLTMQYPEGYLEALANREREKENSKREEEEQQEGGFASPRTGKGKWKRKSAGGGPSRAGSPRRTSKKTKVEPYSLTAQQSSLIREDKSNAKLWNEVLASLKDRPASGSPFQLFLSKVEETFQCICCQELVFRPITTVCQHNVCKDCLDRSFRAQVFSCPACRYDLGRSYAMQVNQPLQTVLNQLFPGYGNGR
IN multimer act – HIV-1 integrase multimerization activation, counter-screen; shares compounds with LEDGF integ inh; activation, % at 7.7 µM; TR-FRET HIV-1 integrase multimerization, biochemical; actives 17% (n = 2,000); in the data active = activation above about 8.9%
TR-FRET interf – counter-screen for LEDGF/p75 integration inhibitors: TR-FRET optical interference; AID 1053135; inhibition, % at 7.7 µM; shares compounds with LEDGF integ inh; 2,000 tested, under 10 active; TR-FRET optical interference counterscreen, HIV-1 IN multimerization;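 active = inhibition above the mean over all tested compounds plus 3 SD, which no compound reached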
LEDGF integ conf – LEDGF/p75-dependent HIV-1 integration inhibition, confirmation; shares compounds with LEDGF integ inh; TR-FRET LEDGF/p75-dependent HIV-1 integration, biochemical; inhibition, % at 3.7 µM; actives 36% (n = 2,000); AID 1053136; in the data active = inhibition above about 14%
Large screens that a line does not name were inactive (follow-up assays come after a bar, where shown). Rows were chosen to be rich in hits. Some 1.9% of all compounds tested hit in one or more screens of this group.

COc1ccc2cc(CN(Cc3ccco3)C(=S)NCC3CCCO3)c(=O)[nH]c2c1 (configuration not stated)	none
C/C(N)=C(/C#N)C(=O)COC(=O)c1ccncc1	none (no result: CASP6 VEID inh)
COCC(=O)Nc1ccc2c(c1)[C@@H]1C[C@H](CC(=O)N(C)C)O[C@@H](CO)[C@@H]1O2	none (no result: MBD2 inh, TDP2 inh, LEDGF integ inh, NSD2 inh, UHRF1 binding)
CO[C@H]1CN(C)C(=O)c2ccc(NC(=O)C3CCCC3)cc2OC[C@@H](C)N(CCC(F)(F)F)C[C@H]1C	none (no result: MBD2 inh, TDP2 inh, LEDGF integ inh, NSD2 inh, UHRF1 binding)
COc1cc(CCC(=O)NCc2ccc3c(c2)OCO3)cc(OC)c1OC	LEDGF integ inh 29.2 | IN multimer act inactive | TR-FRET interf inactive | LEDGF integ conf inactive
CC(/C=N/n1c(-c2ccccc2)n[nH]c1=S)=C\c1ccco1	LEDGF integ inh 16 (no result: CASP6 VEID inh) | IN multimer act inactive | TR-FRET interf inactive | LEDGF integ conf inactive
CCCC#Cc1ccc2c(c1)O[C@H](CN(C)C(=O)c1cnccn1)[C@H](C)CN([C@@H](C)CO)S2(=O)=O	none (no result: MBD2 inh, TDP2 inh, LEDGF integ inh, NSD2 inh, UHRF1 binding)
O=C(Cn1cc(COc2ccc(-n3cccc3)cc2)nn1)NS(=O)(=O)c1ccccc1C(F)(F)F	LEDGF integ inh 27 | IN multimer act inactive | TR-FRET interf inactive | LEDGF integ conf inactive
CC(/C=N/n1c(-c2ccncc2)n[nH]c1=S)=C\c1ccco1	LEDGF integ inh 16 | IN multimer act inactive | TR-FRET interf inactive | LEDGF integ conf inactive
CC(=O)c1ccc2c(c1)C1C=CCC1C(C(=O)O)N2 (configuration not stated)	MBD2 inh 104, LEDGF integ inh 90, NSD2 inh 128, UHRF1 binding 93 (no result: CASP6 VEID inh) | IN multimer act 53 | TR-FRET interf inactive | LEDGF integ conf 77
Cc1noc(/C=C/c2ccco2)c1S(=O)(=O)N1CCC(C(=O)NCc2ccco2)CC1	LEDGF integ inh 33 (no result: CASP6 VEID inh) | IN multimer act inactive | TR-FRET interf inactive | LEDGF integ conf inactive
COc1ccc(NC(=O)Nc2ccc3c(c2)C(=O)N([C@H](C)CO)C[C@@H](C)[C@H](CN(C)C)O3)cc1	none (no result: MBD2 inh, TDP2 inh, LEDGF integ inh, NSD2 inh, UHRF1 binding)
Oc1c(CN2CCOCC2)cc(CN2CCOCC2)c(O)c1CN1CCOCC1	LEDGF integ inh 19.6 | IN multimer act inactive | TR-FRET interf inactive | LEDGF integ conf inactive
O=C1[C@H](Oc2ccccc2)[C@@H](c2ccccc2)N1c1ccncc1	none (no result: NSD2 inh)
CC(O)c1cccc(NC(=O)Nc2cccc(NC(=O)Nc3cccc(C(C)O)c3)c2)c1 (configuration not stated)	none
Cc1cc(CC(=O)O)c2oc(-c3ccoc3)cc(=O)c2c1	LEDGF integ inh 14.7, UHRF1 binding 25.3 | IN multimer act inactive | TR-FRET interf inactive | LEDGF integ conf 29.1
C[C@H](CO)N1C[C@H](C)[C@H](CN(C)Cc2ccc3c(c2)OCO3)OCc2cn(nn2)CCCC1=O	none (no result: MBD2 inh, TDP2 inh, LEDGF integ inh, NSD2 inh, UHRF1 binding)
Cc1ccc(C(=O)CC(=O)c2ccccc2)cc1	none
O=C(NC[C@@H]1[C@@H](c2ccccc2)[C@@H](CO)N1CC1CCCC1)C1CC1	none (no result: MBD2 inh, TDP2 inh, LEDGF integ inh, NSD2 inh, UHRF1 binding)
CN(C)c1ccc(N2C(=O)CC(c3ccccc3)CC2=O)cc1	none
CCC(CC)C(=O)N(C)c1c(C)nc2c(OCc3ccc(C#N)cc3)cccn12	LEDGF integ inh 14.7 (no result: CASP6 VEID inh) | IN multimer act inactive | TR-FRET interf inactive | LEDGF integ conf inactive
Nc1cc(Cl)ccc1Oc1ccccc1	LEDGF integ inh 35.7 (no result: CASP6 VEID inh) | IN multimer act inactive | TR-FRET interf inactive | LEDGF integ conf inactive
N#C/C(=C\c1ccc([N+](=O)[O-])o1)C(=O)Nc1ccc(F)cc1	LEDGF integ inh 21 | IN multimer act inactive | TR-FRET interf inactive | LEDGF integ conf inactive
O=C(O)CCC(=O)Nc1ccc(N2CCCCCC2)cc1	LEDGF integ inh 14 (no result: CASP6 VEID inh, NSD2 inh) | IN multimer act inactive | TR-FRET interf inactive | LEDGF integ conf inactive
C[C@@H]1CN([C@@H](C)CO)C(=O)c2cccc(NC(=O)C3CC3)c2O[C@@H]1CN(C)Cc1ccc(C(F)(F)F)cc1	none (no result: MBD2 inh, TDP2 inh, LEDGF integ inh, NSD2 inh, UHRF1 binding)
CCCOc1ccc(Cc2nn3c(=O)/c(=C/c4ccco4)sc3nc2=O)cc1	LEDGF integ inh 27, UHRF1 binding 23 (no result: CASP6 VEID inh) | IN multimer act inactive | TR-FRET interf inactive | LEDGF integ conf 15
COc1cc(C)c(CN2CCSCC2)cc1C	none
C[C@H](CO)N1C[C@H](C)[C@@H](CN(C)C(=O)Nc2ccccc2)Oc2c(NC(=O)C3CCOCC3)cccc2C1=O	none (no result: MBD2 inh, TDP2 inh, LEDGF integ inh, NSD2 inh, UHRF1 binding)
NC(=S)N=Nc1c(O)[nH]c2ccc(F)cc12	none
O=C(c1ccccc1)N1CCN(S(=O)(=O)c2ccccc2)CC1	LEDGF integ inh 44 | IN multimer act inactive | TR-FRET interf inactive | LEDGF integ conf inactive
O=C1C=C(Nc2cccc(O)c2)CC(c2ccco2)C1 (configuration not stated)	LEDGF integ inh 14 | IN multimer act inactive | TR-FRET interf inactive | LEDGF integ conf inactive
O=C(C[C@@H]1C=C[C@@H](NC(=O)CC2CC2)[C@@H](CO)O1)NCc1ccc(Cl)cc1	none (no result: MBD2 inh, TDP2 inh, LEDGF integ inh, NSD2 inh, UHRF1 binding)
CCn1ccc(C(=O)NC2C(=O)N3C(C(=O)O)=C(C)CSC23)n1 (configuration not stated)	none (no result: CASP6 VEID inh, NSD2 inh)
COc1ccc(OC)c(/C=C/c2ccnc3ccccc23)c1	LEDGF integ inh 25.0 | IN multimer act inactive | TR-FRET interf inactive | LEDGF integ conf inactive
CCCCCCSc1ccc([C@H]2N[C@@](C)(C(=O)OC)[C@H]3C(=O)N(CC)C(=O)[C@@H]23)cc1	LEDGF integ inh 15 (no result: NSD2 inh) | IN multimer act inactive | TR-FRET interf inactive | LEDGF integ conf inactive
O=C1Nc2ccccc2C1Cc1ccccn1 (configuration not stated)	none
COc1ccc(CN2CC3(CCN(C(=O)C4CCOCC4)CC3)c3c(n(C)c4cc(OC)ccc34)[C@H]2CO)cc1	none (no result: MBD2 inh, TDP2 inh, LEDGF integ inh, NSD2 inh, UHRF1 binding)
CC(C)(C)OC(=O)N1CCC(C(=O)N[C@@H](Cc2ccccc2)C(=O)O)(c2ccccc2)CC1	LEDGF integ inh 18.1 (no result: CASP6 VEID inh) | IN multimer act inactive | TR-FRET interf inactive | LEDGF integ conf 14.9
C[C@@H]1CN([C@H](C)CO)C(=O)Cc2cc(NC(=O)C3CC3)ccc2O[C@@H]1CN(C)Cc1ccc(Cl)c(Cl)c1	none (no result: MBD2 inh, TDP2 inh, LEDGF integ inh, NSD2 inh, UHRF1 binding)
O=C1CCCc2c1sc1nc3n(c(=O)c21)CCCCC3	none (no result: CASP6 VEID inh)
Cc1ccc(O)c(N=Cc2cc(Cc3ccccc3)cc([N+](=O)[O-])c2O)c1	LEDGF integ inh 19 (no result: CASP6 VEID inh) | IN multimer act inactive | TR-FRET interf inactive | LEDGF integ conf 46
